Source: PubChem BioAssay (several laboratories)
PHOSPHO1 inh: inhibitors of human PHOSPHO1 phosphatase. Q8TCT1. recombinant PHOSPHO1, absorbance phosphatase assay. inhibition, % at 13.3 µM. 290,000 tested, 1.1% active; in the data active = inhibition above about 60%
HSF1 activator: increases HSF-1 driven luciferase reporter signal; NIH3T3-HGL HSF-1 luciferase reporter, MG132, 8 h; 100% = twice DMSO control signal; activation, % at 9 µM; 300,000 tested, 1.7% active; AID 504408;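 active = mean replicate activation of at least 50% with a set share of replicates each reaching 50%; inconclusive = only one of those two conditions met; inactive = mean below 50% and too few replicates reaching it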;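 also: 0% = median of the neutral control wells and 100% = twice that signal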
HSF1 inhib: HSF1 inhibition. activity change, negative = inhibition, % at 7.5 µM (by protocol). NIH3T3-HGL HSE-luciferase, MG132-induced, luminescence 8 h; active compounds read low. 300,000 tested, 0.77% active;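 active = more than half of replicate wells show activity change below -50%, luminescence cut by over half; inconclusive = some wells, but at most half, below -50%; inactive = no replicate well below -50%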;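 also: luciferase reports HSF-1 transcriptional activity via heat shock element; 0% = median of DMSO wells and -100% = zero luminescence signal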
CHT PAM: allosteric activators of human choline transporter CHT. Q9GZV3. CHT-expressing cells, membrane potential dye, choline EC20; active compounds read high; LV-AA mutant CHT in HEK293 cells. B-score at 10 µM. 310,000 tested, 0.49% active;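 active = initial fluorescence not abnormally high and integrated response B-score, plate-corrected, over 3 SD above library mean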
Target sequence (Q9GZV3 whole entry, looked up): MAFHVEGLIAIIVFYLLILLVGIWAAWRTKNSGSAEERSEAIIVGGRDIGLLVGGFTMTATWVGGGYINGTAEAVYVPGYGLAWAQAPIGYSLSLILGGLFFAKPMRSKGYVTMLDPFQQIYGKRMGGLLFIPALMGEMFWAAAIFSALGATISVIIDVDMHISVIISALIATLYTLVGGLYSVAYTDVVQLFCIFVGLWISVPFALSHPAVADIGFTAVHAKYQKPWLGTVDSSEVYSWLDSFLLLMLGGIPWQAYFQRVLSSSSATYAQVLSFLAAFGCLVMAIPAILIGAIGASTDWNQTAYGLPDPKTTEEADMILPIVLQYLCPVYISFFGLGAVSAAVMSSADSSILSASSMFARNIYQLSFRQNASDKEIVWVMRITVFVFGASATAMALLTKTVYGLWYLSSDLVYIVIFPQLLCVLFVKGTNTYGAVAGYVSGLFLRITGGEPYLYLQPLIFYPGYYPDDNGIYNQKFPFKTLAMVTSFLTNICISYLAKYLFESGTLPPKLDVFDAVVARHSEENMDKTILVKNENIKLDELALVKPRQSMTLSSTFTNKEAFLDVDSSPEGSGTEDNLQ
Lipid droplet: modulators of hepatic lipid droplet formation; AML12 mouse hepatocytes, oleate lipid droplets, BODIPY imaging; inhibition, % at 6.5 µM; 240,000 tested, 0.4% active;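 active = lipid droplet intensity inhibited by at least 50%, with more than 500 cells counted; inconclusive = wells with under 300 cells, treated as cytotoxic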
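System: AML12 hepatocytes (mouse). Probe or stimulus: oleic acid at 100 µM to induce lipid droplet formation. Times: overnight treatment with compound plus oleate. Detection: Image-based BODIPY and DAPI two-channel analysis. Evaluation: percent inhibition of filter-corrected integrated lipid droplet intensity per well.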
CHT inh: human CHT choline transport inhibition; 310,000 tested, 0.86% active; Q9GZV3; CHT-expressing cells, membrane potential dye, choline response; active compounds read low; B-score at 10 µM;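 active = B-score over 3 SD under the library average, and starting fluorescence ratio not unusually high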;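 also: choline stimulus applied at its EC90 after an EC20 pre-addition; B-score computed on integrated fluorescence ratio after choline addition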
CHT activ conf: confirmation of human choline transporter (CHT) activators; shares compounds with CHT PAM; CHT-expressing cells, membrane potential dye fluorescence (FDSS); % of choline EC20–EC90 response window; HEK293 expressing CHT LV-AA mutant; choline added at its EC20; activation, % at 10 µM; 2,500 tested, 91% active; AID 504833;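 active = primary screen active, with duplicate mean activation above negative control mean plus 3 SD, cut at about 11% in these data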
HEK293 MP dye: activity in parental HEK293 cells lacking CHT | shares compounds with CHT PAM | membrane potential dye fluorescence (FDSS); measured after EC20 choline addition | ratio readout change at 10 µM, hits read low | 2,500 tested, 62% active | AID 623908;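 active = duplicate-averaged ratio beyond 3 SD from buffer wells, up or down, though filed actives are nearly all decreases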
* hit, by the source's call; i = inactive; ? = inconclusive; . = not tested or not shown. A selection: hits, their analogues and other compounds. The true share with any hit is near 4.9%.

SMILES	PHOSPHO1 inh	HSF1 activator	HSF1 inhib	CHT PAM	Lipid droplet	CHT inh	CHT activ conf	HEK293 MP dye
Cc1noc(C)c1CSc1nc2ccccc2c(=O)n1-c1ccc(F)cc1F	-1	-12	13	11*	-14	i	10	i
Cc1cc(C(=O)CSc2nc(N)cc(N)n2)c(C)n1C1CC1	-15	-5	-7	i	8	i	.	.
N=c1c2c(n(Cc3ccc(Cl)c(Cl)c3)c3c1CCC3)CCCC2	23	-15	-8	9.6*	.	i	78*	-39*
Cc1ccc(C2=N/C(=C/N3CCOCC3)C(=O)O2)cc1	-10	30	25	i	-13	i	.	.
Fc1ccc(N=c2ssnc2Cl)c(F)c1	37	2	-6	i	-25	i	.	.
COC(=O)c1nnn(-c2nc(N3CCOCC3)nc(N3CCOCC3)n2)c1C	37	3	-6	7.8*	-6	i	33*	-40*
CCCN(CC(=O)Nc1ccccc1C)C(=O)c1cccc(S(=O)(=O)N2CCc3ccccc3C2)c1	22	1	5	6.9*	-2	i	6	i
COc1cccc(-c2cn(C[C@H]3CC[C@@H]([C@@H]4CC[C@H](Cn5cc(-c6cccc(OC)c6)nn5)O4)O3)nn2)c1	-30	0	0	7*	.	i	15*	i
CC[C@@H](C)[C@H](CN[C@H](CNC)C(C)C)NC[C@@H](C)c1ccc(CC(C)C)cc1	15	-1	-6	i	1	i	0	i
O=C(Cc1coc2cc3c(cc12)CCC3)NCC1(N2CCCCC2)CCCCC1	-17	-1	1	i	-1	i	.	.
COc1ccc(C(=O)CSc2nnc(-c3cnccn3)n2Cc2ccco2)cc1	55	-5	-5	i	.	i	.	.
COc1cccc(NC(=O)CSc2nnc(-c3ccoc3C)n2C)c1	16	41	3	i	-1	i	.	.
CCCCN(CCCNC(=O)C1CCN(C(=O)c2cc3sccc3n2C)CC1)Cc1ccccc1	38	-5	-2	10*	-5	i	60*	-29*
CCn1c(=O)cc(OCC(=O)NCCCN2CCC(C)CC2)c2ccccc21	-5	46	20	i	-2	i	.	.
CCCn1c2c(c(=N)c3c1CCC3)CCCC2	0	-6	-16	7.9*	1	i	50*	-72*
NCCCC[C@H]1CN=C(N)N1CCC12CC3CC(CC(C3)C1)C2	44	-4	-2	8.5*	13	i	54*	-58*
COc1ccc(CC(=O)N(C)CC(=O)Nc2ccccc2C(F)(F)F)cc1S(=O)(=O)N1CCOCC1	.	10	3	i	.	i	.	.
Cc1c(NC(=O)C(C)OC(=O)c2cccs2)c(=O)n(-c2ccccc2)n1C (configuration not stated)	0	1	-1	i	3	i	.	.
CCOc1ccccc1/C=C(\NC(=O)c1ccccc1)C(=O)NCCC(=O)O	-6	13	0	i	-3	i	.	.
CC(=O)N1CCN(C(=O)c2ccc(OC3CCN(Cc4ccccn4)CC3)cc2)CC1	52	-11	2	i	-2	i	.	.
c1ccc(C[n+]2cccc3c4ccccc4ccc32)cc1	50	-7	-10	6.4*	.	i	77*	-75*
CC(=O)C12C3C4C(C5C1C3C5(Br)C41OCCO1)C21OCCO1 (configuration not stated)	-25	10	-5	i	-21	i	.	.
CCOC(=O)c1cc(-c2ccc(C)cc2)n(CCC(=O)NC(C)CC)c1C (configuration not stated)	-15	3	4	i	0	i	.	.
Cc1cc(C)n2nc(C(=O)N/N=C/c3cn(C)nc3C)nc2n1	24	2	-8	i	-13	i	48*	-30*
COc1ccc(C(=O)c2ccc(Cl)cc2)cc1	-9	-4	18	i	-3	i	.	.
SMILES	PHOSPHO1 inh	HSF1 activator	HSF1 inhib	CHT PAM	Lipid droplet	CHT inh	CHT activ conf	HEK293 MP dye
Cc1coc2c(C)c3oc(=O)c(CCC(=O)NCCCn4ccnc4)c(C)c3cc12	13	12	-5	i	-10	i	.	.
Cc1cc(C)n2nc3nc4c(cc3c2n1)CCCC4	98*	19	5	7*	.	i	41*	-47*
NC(=O)C1CCN(C(=O)CCSc2ccc(Cl)cc2)CC1	16	20	13	i	10	i	.	.
CCN1CCc2c(sc(NC(=O)c3ccc(S(=O)(=O)N(C)CC4CCCO4)cc3)c2C(N)=O)C1 (configuration not stated)	27	-8	-5	i	-6	i	69*	-38*
COc1ccc(-n2c(-c3ccc(Br)cc3)c[n+]3c2SC(C)C3)cc1 (configuration not stated)	27	5	-3	i	-8	i	36*	-52*
Cc1nn(S(=O)(=O)N2CCOCC2)c(C)c1Br	37	18	4	i	-6	i	.	.
COc1ccc(-n2cc(CNCCCN3CCCC3=O)c(-c3ccccc3Cl)n2)cc1	46	6	8	6.3*	4	i	19*	i
CCc1ccc2nc(N=C(N)N)nc(C)c2c1	-5	-14	-2	i	2	i	.	.
COc1cc(/C=C/C(=O)NC(C)CCc2ccccc2)cc(OC)c1OC (configuration not stated)	0	6	-6	i	5	i	0	i
CC(=O)c1ccc2c(c1)CC(C)C(=O)N2C (configuration not stated)	2	0	-2	i	31	i	.	.
Cc1ccc(C(CCNC(C)c2cccs2)c2ccco2)cc1 (configuration not stated)	25	11	2	i	-11	i	12*	i
Cc1ccc(NC(=O)CN2C(=O)NC(Cc3ccccc3)C2=O)c(Br)c1 (configuration not stated)	17	15	-4	i	14	i	.	.
CN(Cc1ccccc1)S(=O)(=O)c1ccc(OCC(=O)NCc2ccccn2)cc1	36	9	-2	i	-1	i	.	.
COc1ccc(-n2nc3c(c2NC(=O)c2ccco2)CS(=O)(=O)C3)cc1	24	-5	-3	i	14	i	.	.
O=C(CN(C(=O)CNC(=O)c1ccco1)c1ccc(Cl)c(Cl)c1)NC1CCCCC1	-13	3	-6	6.9*	.	i	39*	i
CC1(C)C(=O)Nc2ccccc2N1C(=O)COC(=O)c1ccc(Cl)c(S(=O)(=O)NCc2ccccc2)c1	3	11	11	i	-4	i	12*	i
O=C1c2cccc3c(O)ccc(c23)C(=O)N1Cc1ccco1	0	0	-4	.	0	.	.	.
CC(C)=CCN1CCN(Cc2c[nH]c3ccccc23)CC1CCO (configuration not stated)	36	-2	-1	i	-1	i	.	.
